Laboratory results taken from ChEMBL document CHEMBL3774386, “Synthesis and structure activity relationship investigation of triazolo[1,5-a]pyrimidines as CB2 cannabinoid receptor inverse agonists” (Eur J Med Chem, 2016).
pEC50, pIC50, pKi: −log10 of the molar value.

Experiments:
Cannabinoid receptor 2 [1] = target: T1, Cannabinoid receptor 2 (Homo sapiens, UniProt P34972); assay: Displacement of [3H]CP-55,940 from human CB2 receptor expressed in CHO cell membranes after 60 mins by scintillation counting analysis
Cannabinoid receptor 1 = Cannabinoid receptor 1 (Homo sapiens, UniProt P21554); assay: Displacement of [3H]CP-55,940 from human CB1 receptor expressed in CHO cell membranes after 90 mins by scintillation counting analysis
CHO = assay: Selectivity ratio of Ki for human CB1 receptor expressed in CHO cell membranes to Ki for human CB2 receptor expressed in CHO cell membranes; type: cell-based
Summary of the method: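 CHO membranes with human CB1 or CB2 in 50 mM Tris-HCl, 0.5% BSA, pH 7.4, 5 mM MgCl2, with 1 mM (CB1) or 2.5 mM (CB2) EDTA. Competition against 0.5 nM [3H]CP-55,940 at 30 °C for 90 min (CB1) or 60 min (CB2). GF/C filtration, scintillation counting. Ki from IC50 by Cheng–Prusoff; mean ± SEM, n = 4.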

Cannabinoid receptor 2 [2] = target: T1, Cannabinoid receptor 2; assay: Antagonist activity at human CB2 receptor transfected in CHO cells assessed as inhibition of WIN 55,212-2 mediated suppression of forksolin induced cAMP production by scintillation counting analysis; type: functional, cell-based
Summary of the method: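 Human CB2-transfected CHO cells, 1 × 10^6 cells/assay, forskolin-stimulated, with WIN 55,212-2 (20 nM) plus compound over a concentration range. cAMP read by [3H]-cAMP competition: 150 min at 4 °C, charcoal separation, scintillation counting. IC50 derived from reversal of the WIN 55,212-2 inhibition; mean ± SEM of three experiments in duplicate.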

Cannabinoid receptor 2 [3] = target: T1, Cannabinoid receptor 2; assay: Inverse agonist activity at human CB2 receptor transfected in CHO cells assessed as increase in forksolin stimulated cAMP production at 1 uM by scintillation counting analysis relative to control; type: functional, cell-based
Cannabinoid receptor 2 [4] = target: T1, Cannabinoid receptor 2; assay: Inverse agonist activity at human CB2 receptor transfected in CHO cells assessed as increase in forksolin stimulated cAMP production at 10 uM by scintillation counting analysis relative to control; type: functional, cell-based
Cannabinoid receptor 2 [5] = target: T1, Cannabinoid receptor 2; assay: Inverse agonist activity at human CB2 receptor transfected in CHO cells assessed as increase in forksolin stimulated cAMP production by scintillation counting analysis; type: functional, cell-based
Summary of the method: (§1)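 Human CB2-transfected CHO cells detached with trypsin, 1 × 10^6 cells/assay, with forskolin and compound over a concentration curve. cAMP measured by [3H]-cAMP competition: 150 min at 4 °C, charcoal, centrifugation, supernatant counted. Expressed as % increase of forskolin-stimulated cAMP and fitted for EC50; three independent experiments in duplicate.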

Cannabinoid receptor 2 [6] = target: T1, Cannabinoid receptor 2; assay: Partial agonist activity at human CB2 receptor transfected in CHO cells assessed as forksolin stimulated cAMP production by scintillation counting analysis relative to control; type: functional, cell-based; summary of the method: as §1

T1 sequence (P34972 whole entry): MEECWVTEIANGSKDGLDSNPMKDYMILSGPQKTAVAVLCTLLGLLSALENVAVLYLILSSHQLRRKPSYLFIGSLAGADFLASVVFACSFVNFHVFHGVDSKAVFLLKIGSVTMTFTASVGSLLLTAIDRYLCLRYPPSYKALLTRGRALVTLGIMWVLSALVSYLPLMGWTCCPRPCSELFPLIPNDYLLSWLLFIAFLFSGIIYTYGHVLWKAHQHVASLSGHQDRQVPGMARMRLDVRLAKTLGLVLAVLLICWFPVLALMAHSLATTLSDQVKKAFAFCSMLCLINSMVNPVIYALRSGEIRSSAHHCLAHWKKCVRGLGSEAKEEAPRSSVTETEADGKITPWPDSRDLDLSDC
Cannabinoid receptor 1, sequence (P21554 whole entry): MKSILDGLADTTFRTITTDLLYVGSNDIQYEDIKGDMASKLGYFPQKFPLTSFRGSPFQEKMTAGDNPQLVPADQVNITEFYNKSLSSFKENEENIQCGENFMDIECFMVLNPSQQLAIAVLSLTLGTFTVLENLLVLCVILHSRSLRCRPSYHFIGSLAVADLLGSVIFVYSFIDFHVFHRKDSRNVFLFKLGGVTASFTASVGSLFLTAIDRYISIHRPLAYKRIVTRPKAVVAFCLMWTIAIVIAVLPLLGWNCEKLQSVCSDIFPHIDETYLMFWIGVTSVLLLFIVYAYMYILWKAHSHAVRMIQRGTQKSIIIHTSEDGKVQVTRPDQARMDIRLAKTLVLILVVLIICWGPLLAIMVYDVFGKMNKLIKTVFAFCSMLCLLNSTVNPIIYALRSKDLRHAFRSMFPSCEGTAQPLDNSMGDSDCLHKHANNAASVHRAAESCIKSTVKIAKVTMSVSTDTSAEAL

Compound	pKi (Cannabinoid receptor 2 [1])	pKi (Cannabinoid receptor 1)	Ratio Ki (CHO)	pIC50 (Cannabinoid receptor 2 [2])	Emax (Cannabinoid receptor 2 [3])	Emax (Cannabinoid receptor 2 [4])	pEC50 (Cannabinoid receptor 2 [5])	Emax (Cannabinoid receptor 2 [6])
CCCCCn1cc(C(=O)NC2CCCCC2)c(=O)n2nc(SC)nc12	6.15	< 5.00	> 14	–	–	–	–	–
C=CCN(CC=C)c1nc2n(CCCCC)cc(C(=O)NC34CC5CC(CC(C5)C3)C4)c(=O)n2n1	6.80	< 5.00	> 63	–	–	–	–	–
CCCCCn1cc(C(=O)NC23CC4CC(CC(C4)C2)C3)c(=O)n2nc(-c3ccccc3)nc12	–	–	146	8.07	53%	132%	6.79	–
CCCCCn1cc(C(=O)NC23CC4CC(CC(C4)C2)C3)c(=O)n2nc(-c3ccc(C)cc3)nc12	8.17	5.82	223	7.90	–	256%	6.19	–
CCCCCn1cc(C(=O)NC23CC4CC(CC(C4)C2)C3)c(=O)n2nc(-c3ccc(OC)cc3)nc12	7.33	5.43	79	6.89	53%	132%	6.07	–
CCCCCn1cc(C(=O)NC2CCCCCC2)c(=O)n2nc(-c3ccc(C)cc3)nc12	7.66	5.20	289	7.19	53%	132%	6.41	–
CCCCCn1cc(C(=O)NC23CC4CC(CC(C4)C2)C3)c(=O)n2nc(N3CCOCC3)nc12	7.28	< 5.00	140	6.79	53%	132%	6.17	–
CCCCCn1cc(C(=O)NC2CCCCC2)c(=O)n2nc(-c3ccc(C)cc3)nc12	7.51	< 5.00	> 323	7.10	53%	132%	6.33	–
CCCCCn1cc(C(=O)NC2CCCCCC2)c(=O)n2ncnc12	6.29	6.14	1	–	–	–	–	–
CCCCCn1cc(C(=O)NC23CC4CC(CC(C4)C2)C3)c(=O)n2nc(N(C)Cc3ccccc3)nc12	7.68	< 5.00	> 476	7.54	53%	132%	6.34	–
C=CCN(CC=C)c1nc2n(CCCCC)cc(C(=O)NC3CCCCC3)c(=O)n2n1	5.87	< 5.00	> 7	–	–	–	–	–
CCCCCn1cc(C(=O)NC23CC4CC(CC(C4)C2)C3)c(=O)n2nc(C)nc12	6.42	6.33	1	6.06	53%	132%	5.68	–
CCCCCn1cc(C(=O)NC2CCCCC2)c(=O)n2nc(-c3ccccc3)nc12	7.37	5.49	75	6.95	53%	132%	6.12	–
CCCCCn1cc(C(=O)NC23CC4CC(C)(CC(C)(C4)C2)C3)c(=O)n2ncnc12	7.60	6.21	25	–	53%	132%	7.06	60%
CCCCCn1cc(C(=O)NC23CC4CC(CC(C4)C2)C3)c(=O)n2nc(-c3ccc(Cl)cc3)nc12	7.95	5.28	462	7.61	–	223%	6.20	–
CCCCCn1cc(C(=O)NC23CC4CC(CC(C4)C2)C3)c(=O)n2nc(-c3ccco3)nc12	7.35	5.93	26	6.91	53%	132%	6.11	–
CCCCCn1cc(C(=O)NC2CCCCC2)c(=O)n2nc(-c3ccc(Cl)cc3)nc12	6.93	5.33	40	–	–	–	–	–
CCCCCn1cc(C(=O)NC2CCCCC2)c(=O)n2nc(-c3ccc(OC)cc3)nc12	7.02	5.23	61	–	–	–	–	–
CCCCCn1cc(C(=O)NC2CCCCCC2)c(=O)n2nc(-c3ccccc3)nc12	7.32	5.61	52	6.85	53%	132%	6.07	–
CCCCCn1cc(C(=O)NC23CC4CC(CC(C4)C2)C3)c(=O)n2ncnc12	–	–	36	–	53%	132%	–	57%
CCCCCn1cc(C(=O)NC2CCCCCC2)c(=O)n2nc(N3CCOCC3)nc12	6.25	< 5.00	> 18	–	–	–	–	–
CCCCCn1cc(C(=O)NC23CC4CC(CC(C4)C2)C3)c(=O)n2nc(-c3cccnc3)nc12	6.64	< 5.00	> 44	–	–	–	–	–
CCCCCn1cc(C(=O)NC2CCCCC2)c(=O)n2nc(C)nc12	6.17	6.31	1	–	–	–	–	–
CCCCCn1cc(C(=O)NC23CC4CC(C)(CC(C)(C4)C2)C3)c(=O)n2nc(-c3ccccc3)nc12	8.08	6.19	77	7.74	–	243%	6.31	–
Cc1c(C(=O)c2cccc3ccccc23)c2cccc3c2n1[C@H](CN1CCOCC1)CO3	–	–	–	–	53%	132%	–	–
CCCCCn1cc(C(=O)NC2CCCCC2)c(=O)n2nc(N3CCN(C)CC3)nc12	< 5.00	< 5.00	> 188	–	–	–	–	–
CCCCCn1cc(C(=O)NC23CC4CC(CC(C4)C2)C3)c(=O)n2nc(SC)nc12	7.33	< 5.00	> 213	6.86	53%	132%	6.31	–
CCCCCn1cc(C(=O)NC2CCCCCC2)c(=O)n2nc(N3CCN(C)CC3)nc12	6.01	< 5.00	> 10	–	–	–	–	–
CCCCCn1cc(C(=O)NC2CCCCC2)c(=O)n2nc(N(C)Cc3ccccc3)nc12	5.88	< 5.00	> 7	–	–	–	–	–
CCCCCn1cc(C(=O)NC2CCCCC2)c(=O)n2nc(N3CCOCC3)nc12	< 5.00	< 5.00	–	–	–	–	–	–
